ChEMBL document CHEMBL2163282, “Discovery and characterization of AZD9272 and AZD6538-Two novel mGluR5 negative allosteric modulators selected for clinical development” (Bioorg Med Chem Lett, 2012)
pIC50, pKd: −log10 of the molar value. ≈ marks a conversion by molar mass, not a printed value.

Assays:
[1] = biological target: T1, Metabotropic glutamate receptor 5 (Homo sapiens, UniProt P41594); test: Negative allosteric modulation of human recombinant mGluR5 expressed in HEK293 cells expressing GLAST assessed as inhibition of DHPG-induced intracellular Ca2+ level after 30 mins by FLIPR assay
Target sequence in this assay (P41594 whole entry): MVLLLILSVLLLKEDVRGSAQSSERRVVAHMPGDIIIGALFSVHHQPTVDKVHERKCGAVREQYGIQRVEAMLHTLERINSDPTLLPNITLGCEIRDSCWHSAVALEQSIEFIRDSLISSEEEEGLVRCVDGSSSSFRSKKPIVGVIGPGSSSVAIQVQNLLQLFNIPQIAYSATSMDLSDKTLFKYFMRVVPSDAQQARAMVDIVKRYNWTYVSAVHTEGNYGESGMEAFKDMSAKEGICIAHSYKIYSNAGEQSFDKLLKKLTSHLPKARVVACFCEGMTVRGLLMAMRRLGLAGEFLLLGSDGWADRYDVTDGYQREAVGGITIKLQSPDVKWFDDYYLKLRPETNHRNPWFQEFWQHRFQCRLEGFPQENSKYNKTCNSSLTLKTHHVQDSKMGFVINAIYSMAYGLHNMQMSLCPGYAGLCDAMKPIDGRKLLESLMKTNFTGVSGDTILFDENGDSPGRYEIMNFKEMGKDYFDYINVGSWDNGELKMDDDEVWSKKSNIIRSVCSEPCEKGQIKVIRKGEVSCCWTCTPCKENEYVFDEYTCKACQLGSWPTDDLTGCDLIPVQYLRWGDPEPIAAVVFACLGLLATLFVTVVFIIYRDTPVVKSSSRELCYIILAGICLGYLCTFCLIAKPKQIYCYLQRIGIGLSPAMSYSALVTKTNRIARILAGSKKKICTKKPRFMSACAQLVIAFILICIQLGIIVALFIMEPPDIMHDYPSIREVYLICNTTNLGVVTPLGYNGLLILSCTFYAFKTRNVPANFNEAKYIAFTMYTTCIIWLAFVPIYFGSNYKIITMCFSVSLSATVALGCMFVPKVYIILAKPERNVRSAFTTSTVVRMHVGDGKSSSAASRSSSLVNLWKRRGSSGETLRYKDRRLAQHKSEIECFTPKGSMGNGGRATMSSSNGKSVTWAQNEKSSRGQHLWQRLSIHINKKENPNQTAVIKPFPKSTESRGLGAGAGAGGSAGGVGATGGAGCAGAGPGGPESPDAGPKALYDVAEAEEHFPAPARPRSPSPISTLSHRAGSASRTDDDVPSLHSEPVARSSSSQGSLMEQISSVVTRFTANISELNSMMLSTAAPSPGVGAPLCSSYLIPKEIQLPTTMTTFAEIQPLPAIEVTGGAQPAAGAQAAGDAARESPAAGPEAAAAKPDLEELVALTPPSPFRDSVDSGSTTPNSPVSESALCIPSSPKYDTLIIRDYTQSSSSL

[2] = biological target: Metabotropic glutamate receptor 5 (Rattus norvegicus, UniProt P31424); test: Binding affinity to mGluR5 in Sprague-Dawley rat striatum after 60 mins by autoradiographic analysis
Metabotropic glutamate receptor 5 (Rattus norvegicus, UniProt P31424), sequence (P31424 whole entry): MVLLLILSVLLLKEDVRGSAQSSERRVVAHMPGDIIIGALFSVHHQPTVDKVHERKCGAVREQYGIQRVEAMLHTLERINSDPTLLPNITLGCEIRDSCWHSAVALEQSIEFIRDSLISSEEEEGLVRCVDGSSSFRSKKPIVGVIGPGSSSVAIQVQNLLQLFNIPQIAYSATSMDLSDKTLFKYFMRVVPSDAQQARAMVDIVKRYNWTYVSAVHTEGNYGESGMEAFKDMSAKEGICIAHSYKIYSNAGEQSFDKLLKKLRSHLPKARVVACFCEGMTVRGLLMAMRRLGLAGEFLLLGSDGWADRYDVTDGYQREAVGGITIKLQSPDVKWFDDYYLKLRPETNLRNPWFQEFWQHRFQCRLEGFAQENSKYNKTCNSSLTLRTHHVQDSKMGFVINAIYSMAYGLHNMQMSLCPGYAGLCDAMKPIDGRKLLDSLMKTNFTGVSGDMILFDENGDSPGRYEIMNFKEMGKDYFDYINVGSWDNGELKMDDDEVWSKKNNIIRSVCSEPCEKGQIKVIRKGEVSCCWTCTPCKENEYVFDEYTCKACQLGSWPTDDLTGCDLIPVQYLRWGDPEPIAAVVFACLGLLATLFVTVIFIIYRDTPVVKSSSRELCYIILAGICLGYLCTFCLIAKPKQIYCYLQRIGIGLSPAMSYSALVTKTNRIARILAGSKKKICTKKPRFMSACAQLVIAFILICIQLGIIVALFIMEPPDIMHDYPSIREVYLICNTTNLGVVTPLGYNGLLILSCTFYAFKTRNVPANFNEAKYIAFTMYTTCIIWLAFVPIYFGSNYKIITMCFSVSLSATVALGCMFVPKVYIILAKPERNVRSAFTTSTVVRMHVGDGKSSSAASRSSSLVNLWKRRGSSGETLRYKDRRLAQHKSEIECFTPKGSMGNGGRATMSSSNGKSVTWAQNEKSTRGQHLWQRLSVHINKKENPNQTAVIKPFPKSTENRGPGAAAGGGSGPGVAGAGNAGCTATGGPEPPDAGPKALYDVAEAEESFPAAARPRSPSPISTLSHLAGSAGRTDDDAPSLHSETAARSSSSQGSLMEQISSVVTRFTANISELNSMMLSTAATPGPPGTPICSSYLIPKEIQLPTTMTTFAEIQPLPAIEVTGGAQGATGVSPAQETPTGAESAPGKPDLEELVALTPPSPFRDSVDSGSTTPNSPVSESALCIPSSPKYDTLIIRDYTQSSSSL

[3] = biological target: T1, Metabotropic glutamate receptor 5; test: Binding affinity to human mGluR5 expressed in HEK293 cell membranes expressing GLAST after 1 hr by scintillation counter in absence of MPEP
How it was run: (§1)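 [3H]AZD9272 equilibrium saturation binding on membranes from human mGluR5-GHEK cells (HEK293 stably expressing glutamate/aspartate transporter), run without MPEP or with 10 or 20 nM MPEP; filtration termination; Kd and Bmax (pmol/mg protein) derived per assay, three separate assays.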
Target sequence in this assay (P41594 whole entry): as the sequence (P41594 whole entry) above

Brain = test: Drug uptake in Sprague-Dawley rat brain at 10 and 30 nmol/kg, iv administered as infusion after 5 mins by autoradiographic analysis; format: ADME, organism-based; conditions: in vivo
How it was run: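 Rats were dosed intravenously with [3H]AZD9272 at 10 or 30 nmol/kg. Five minutes later, brains were removed and sectioned sagittally. Radiolabel distribution was assessed by conventional autoradiography.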

[4] = biological target: T1, Metabotropic glutamate receptor 5; test: Binding affinity to human mGluR5 expressed in HEK293 cell membranes expressing GLAST after 1 hr by scintillation counter in presence of 10 nM MPEP; how it was run: as §1
Target sequence in this assay (P41594 whole entry): as above

[5] = biological target: T1, Metabotropic glutamate receptor 5; test: Binding affinity to human mGluR5 expressed in HEK293 cell membranes expressing GLAST by scintillation counting
Target sequence in this assay (P41594 whole entry): as above

[6] = biological target: T1, Metabotropic glutamate receptor 5; test: Binding affinity to human mGluR5 expressed in HEK293 cell membranes expressing GLAST after 1 hr by scintillation counter in presence of 20 nM MPEP; how it was run: as §1
Target sequence in this assay (P41594 whole entry): as above

[7] = biological target: T1, Metabotropic glutamate receptor 5; test: Binding affinity to human mGluR5 expressed in HEK293 cell membranes expressing GLAST assessed as per mg of protein after 1 hr by scintillation counter
Target sequence in this assay (P41594 21-1212 limits assumed): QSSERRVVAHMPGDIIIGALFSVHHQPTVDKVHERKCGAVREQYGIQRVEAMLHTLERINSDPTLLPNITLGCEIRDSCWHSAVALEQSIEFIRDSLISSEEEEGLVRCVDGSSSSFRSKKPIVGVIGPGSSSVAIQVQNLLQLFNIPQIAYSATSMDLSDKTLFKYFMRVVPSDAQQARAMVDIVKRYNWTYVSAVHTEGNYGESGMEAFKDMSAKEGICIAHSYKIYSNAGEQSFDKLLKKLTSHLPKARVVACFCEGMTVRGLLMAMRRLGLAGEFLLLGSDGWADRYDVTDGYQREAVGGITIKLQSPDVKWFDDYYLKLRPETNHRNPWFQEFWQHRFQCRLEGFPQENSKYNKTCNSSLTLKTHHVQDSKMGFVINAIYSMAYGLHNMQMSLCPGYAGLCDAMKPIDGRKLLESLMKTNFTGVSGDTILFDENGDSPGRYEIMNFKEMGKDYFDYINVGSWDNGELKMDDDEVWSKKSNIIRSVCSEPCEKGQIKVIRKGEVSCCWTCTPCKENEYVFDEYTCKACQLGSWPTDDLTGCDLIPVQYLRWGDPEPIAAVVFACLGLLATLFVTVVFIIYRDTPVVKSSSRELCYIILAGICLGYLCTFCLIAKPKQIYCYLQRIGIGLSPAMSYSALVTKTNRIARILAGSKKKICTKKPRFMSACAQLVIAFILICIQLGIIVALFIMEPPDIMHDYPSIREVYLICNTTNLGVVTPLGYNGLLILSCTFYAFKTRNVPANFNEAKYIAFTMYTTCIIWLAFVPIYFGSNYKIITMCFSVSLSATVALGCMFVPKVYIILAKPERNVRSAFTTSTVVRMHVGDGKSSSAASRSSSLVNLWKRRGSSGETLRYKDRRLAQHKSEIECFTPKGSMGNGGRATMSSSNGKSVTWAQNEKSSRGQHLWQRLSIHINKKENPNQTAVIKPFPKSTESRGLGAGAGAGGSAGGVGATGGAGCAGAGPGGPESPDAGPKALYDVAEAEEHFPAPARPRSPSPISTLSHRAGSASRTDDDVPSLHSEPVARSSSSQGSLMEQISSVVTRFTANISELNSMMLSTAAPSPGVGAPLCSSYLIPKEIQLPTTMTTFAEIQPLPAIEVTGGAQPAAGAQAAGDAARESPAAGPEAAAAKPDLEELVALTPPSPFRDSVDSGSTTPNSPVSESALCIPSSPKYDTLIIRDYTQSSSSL

[8] = Equilibrium solubility of the compound […]; format: physicochemical
How it was run: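 Solubility was measured by a dried-DMSO rapid-throughput method.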

[9] = Intrinsic clearance in human liver microsomes; format: ADME, Microsome; conditions: read-out: CLH
How it was run: (§2)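 Intrinsic clearance was determined in human or rat microsomes and expressed per min per mg protein.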

[10] = Intrinsic clearance in rat liver microsomes; format: ADME, Microsome; conditions: read-out: CLH; how it was run: as §2

Row | Structure (SMILES) | pIC50 [1] | other results
1 | [3H]c1c(F)cc(-c2nc(-c3ccc(F)cn3)no2)cc1C#N | – | pKd [2]: 8.03; pKd [3]: 8.42; Drug uptake (Brain): Active; pKd [4]: 8.26; pKd [5]: 8.55; pKd [6]: 8.14
2 | N#Cc1cc(F)cc(-c2noc(-c3ccccn3)n2)c1 | 7.64 | –
3 | FC(F)(F)c1cc(-c2nc(-c3ccccn3)no2)cc(C(F)(F)F)c1 | < 5.00 | –
4 | N#Cc1cc(F)cc(-c2ccc(-c3ccccn3)o2)c1 | 7.21 | –
5 | N#Cc1cc(C#N)cc(-c2nc(-c3ccccn3)no2)c1 | 6.75 | –
6 | N#Cc1cc(F)cc(-c2nc(-c3ccccn3)co2)c1 | 7.66 | –
7 | N#Cc1cc(F)cc(-c2nc(-c3ncccn3)no2)c1 | 5.96 | –
8 | Fc1cc(F)cc(-c2nc(-c3ccccn3)no2)c1 | 6.81 | –
9 | Cc1cccc(C#Cc2ccccc2)n1 | – | Bmax [7]: 4.4 pmol
10 | N#Cc1cc(F)cc(-c2nc(-c3ccccn3)no2)c1 | 7.60 | solubility [8]: 78.1 µM (≈ 20.8 µg/mL); microsomal CLint [9]: 92 µL/min/mg; microsomal CLint [10]: 29 µL/min/mg
11 | N#Cc1cc(F)cc(-c2nc(-c3cnccn3)no2)c1 | 5.33 | –
12 | FC(F)(F)Oc1cccc(-c2nc(-c3ccccn3)no2)c1 | 6.15 | –
13 | NC(=O)c1ccccc1-c1nc(-c2ccccn2)no1 | 5.48 | –

Now from value to compound, other results behind:

Row | pIC50 [1] | Structure (SMILES) | other results
14 | 6.94 | Clc1cccc(-c2nc(-c3ccccn3)no2)c1 | –
15 | < 5.00 | Clc1ccc(-c2nc(-c3ccccn3)no2)cc1 | –
16 | 6.85 | Clc1cc(Cl)cc(-c2nc(-c3ccccn3)no2)c1 | –
17 | 6.63 | O=[N+]([O-])c1cccc(-c2nc(-c3ccccn3)no2)c1 | –
18 | 6.93 | Brc1cccc(-c2nc(-c3ccccn3)no2)c1 | –
19 | < 5.00 | Clc1ccc(-c2nc(-c3ccccn3)no2)cc1Cl | –
20 | 6.27 | COc1cccc(-c2nc(-c3ccccn3)no2)c1 | –
21 | 6.36 | Clc1ccccc1-c1nc(-c2ccccn2)no1 | –
22 | 6.07 | Fc1cccc(-c2nc(-c3ccccn3)no2)c1 | –
23 | 6.56 | Clc1cccc(-c2nc(-c3ccccn3)no2)c1Cl | –
24 | 6.35 | Cc1cccc(-c2nc(-c3ccccn3)no2)c1 | –
25 | 5.77 | Clc1ccc(-c2nc(-c3ccccn3)no2)c(Cl)c1 | –
